Apaf1 inhib: blocks human Apaf-1 apoptosome activity | reconstituted apoptosome caspase-3 activity, DEVD-Rh110 fluorescence | inhibition, % at 20 µM | hit rate 0.71% among 330,000 | O14727; active = inhibition of at least 40% at 20 µM
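Assay system – apoptosome proteins · Medium – Hepes buffer, pH 7.5 · Also added – cytochrome c with DEVD-Rh110 · Timing – 30 min compound preincubation, 50 min activation, room temperature · Detection – Rh110 fluorescence, excitation 480 nm, emission 540 nm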
PAFAH1B3 inh: PAFAH1B3 (human) inhibition; Q15102; recombinant PAFAH1B3, FP-rhodamine probe, fluorescence polarization; inhibition, % at 3.39 µM; hit rate 0.28% among 340,000;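 active = inhibition above the screen-wide average of all tested compounds plus 3 SD, cut at about 25% in these data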
Target sequence (Q15102 whole entry, looked up): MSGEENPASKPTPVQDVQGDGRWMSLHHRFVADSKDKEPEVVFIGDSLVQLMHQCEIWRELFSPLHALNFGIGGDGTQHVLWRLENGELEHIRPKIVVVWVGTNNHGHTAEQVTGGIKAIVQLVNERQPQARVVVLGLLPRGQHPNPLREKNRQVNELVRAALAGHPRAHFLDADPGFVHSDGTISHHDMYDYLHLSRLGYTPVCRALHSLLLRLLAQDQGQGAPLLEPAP
pPAFAH inh: pPAFAH (human) enzyme inhibition | Q13093 | recombinant pPAFAH, FP-rhodamine probe fluorescence polarization | inhibition, % at 3.39 µM | hit rate 1.5% among 330,000 | AID 463082;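 active = inhibition above the mean inhibition across the screen plus 3 SD, cut at about 25% in these data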;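 also: inhibitors block binding of the rhodamine activity-based probe so polarization drops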
Target sequence (Q13093 whole entry, looked up): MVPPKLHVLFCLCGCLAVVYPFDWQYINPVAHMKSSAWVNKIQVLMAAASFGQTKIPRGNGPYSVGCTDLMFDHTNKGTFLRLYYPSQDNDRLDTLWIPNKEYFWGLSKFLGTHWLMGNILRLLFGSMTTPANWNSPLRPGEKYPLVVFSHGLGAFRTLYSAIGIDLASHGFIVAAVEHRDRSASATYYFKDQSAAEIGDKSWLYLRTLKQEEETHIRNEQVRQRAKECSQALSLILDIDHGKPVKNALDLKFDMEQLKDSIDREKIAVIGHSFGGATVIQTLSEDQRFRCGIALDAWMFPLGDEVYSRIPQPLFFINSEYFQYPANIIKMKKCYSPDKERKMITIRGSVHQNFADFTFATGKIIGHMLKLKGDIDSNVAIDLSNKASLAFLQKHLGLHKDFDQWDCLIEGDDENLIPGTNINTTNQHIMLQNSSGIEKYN
PAFAH2 inh: inhibitors of human PAFAH2 | Q99487 | hit rate 0.99% among 340,000 | inhibition, % at 3.39 µM | recombinant PAFAH2, FP-rhodamine activity probe, fluorescence polarization;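 active = inhibition above the mean over all tested compounds plus 3 SD, cut at about 30% in these data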;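 also: inhibitors block probe labeling of enzyme so polarization drops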
PAFAH1B2 FP inh: PAFAH1B2 (human) inhibition. inhibition, % at 3.39 µM. recombinant PAFAH1B2, FP-rhodamine activity probe, fluorescence polarization. hit rate 1.2% among 340,000. AID 492953;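 active = inhibition above the mean of all tested compounds plus 3 SD, cut at about 24% in these data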
PAFAH2 FP conf: PAFAH2 (human) inhibition, confirmed; inhibition, % at 3.39 µM; hit rate 65% among 2,300; shares compounds with PAFAH2 inh; recombinant PAFAH2, FP-rhodamine activity probe, fluorescence polarization; AID 493030;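 active = mean inhibition over three repeats above a set limit taken from the earlier primary screen, cut at about 30% in these data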;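 also: inhibitor blocks binding of rhodamine activity probe so polarization falls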
Of the large screens only hits and unclear results are named; the others gave an inactive call (follow-up assays come after a bar, where shown). Most compounds without a hit are left out; they make up all but 3.1% or so of the library.

CCc1cc(C(=O)c2ccc(OC)cc2)c(N)s1	none (no result: PAFAH1B3 inh, PAFAH2 inh, PAFAH1B2 FP inh)
CC1CCC(NC(=O)COC(=O)c2cccnc2Cl)CC1 (stereo not drawn)	PAFAH2 inh 70 | PAFAH2 FP conf 42
Cc1c(N=Nc2c(-c3ccc([N+](=O)[O-])cc3)[nH]n(C(N)=S)c2=O)cccc1[N+](=O)[O-]	PAFAH2 inh 55 (no result: Apaf1 inhib, pPAFAH inh) | PAFAH2 FP conf 36
CCOC(=O)C1CCN(C(=O)c2ccccc2NC(=O)C2=C(C)OCCS2)CC1	none
Cc1ccc(C(=O)OCC(=O)Nc2cccc(S(=O)(=O)N3CCOCC3)c2)o1	none
Cc1ccc(NC(=O)COC(=O)C2=COCCO2)cc1	PAFAH2 inh 47 | PAFAH2 FP conf 39
Cc1cc(C(=O)OCC(=O)Nc2cccc(S(=O)(=O)N(C)C)c2)c(C)o1	PAFAH2 inh 44.8 | PAFAH2 FP conf 34.2
CC1CC1C(=O)OCC(=O)Nc1cc(S(=O)(=O)N2CCCCC2)ccc1Cl (stereo not drawn)	PAFAH2 inh 72 | PAFAH2 FP conf 60
O=C(COC(=O)/C=C/c1ccccc1)NCCc1ccc(F)cc1	PAFAH2 inh 61 | PAFAH2 FP conf 42
Cn1c(N)c(C(=O)CSc2nnc(C3CC3)n2-c2ccccc2)c(=O)[nH]c1=O	none
O=C1C(Cl)=C(Nc2ccccc2O)C(=O)N1CCc1ccccc1	PAFAH2 inh 44.1 | PAFAH2 FP conf 37.0
COc1ccc2nc(NC(=O)CSc3nnc(N)s3)sc2c1	none
CCN(CC)S(=O)(=O)c1cc(NC(=O)COC(=O)c2ccc(NC(=O)CC#N)cc2)ccc1C	PAFAH2 inh 51.5 | PAFAH2 FP conf 50.3
O=C(COC(=O)c1cc(S(=O)(=O)NCc2ccccc2)ccc1O)c1cc2ccccc2o1	PAFAH2 inh 57.9 | PAFAH2 FP conf 48.1
COc1ccccc1C(=O)NCC(=O)N1CC=C(c2ccccc2)CC1	none
CCN(CC)c1ccc(N)cc1	none
O=C(Nc1ccc(S(=O)(=O)NCc2ccccc2)cc1)c1ccc(Br)o1	none
CCC(=O)Nc1c(C#N)c2nc3ccccc3nc2n1C1CCCCC1	none
COc1ccc(S(=O)(=O)N(CC(=O)NCc2ccncc2)c2cc(C)cc(C)c2)cc1OC	none
COc1ccc(NC(=O)C2CCCN(S(=O)(=O)c3ccc4c(c3)CCCN4C(C)=O)C2)cc1 (stereo not drawn)	none
O=C(NNC(=O)c1ccccc1Cl)c1ccc(-n2cncn2)c([N+](=O)[O-])c1	none
O=C(COC(=O)/C=C/c1ccccc1[N+](=O)[O-])NC1CC1	PAFAH2 inh 36 | PAFAH2 FP conf inactive
Nc1ccc(CNC(=O)OCC2c3ccccc3-c3ccccc32)cc1	none
Cc1cc(C(=O)OCC(=O)Nc2ccc(F)c(F)c2F)c(C)o1	PAFAH2 inh 52 | PAFAH2 FP conf 50
Cn1c(C(=O)NCCN2CCN(Cc3ccccc3)CC2)cc2c(=O)n(C)c3ccccc3c21	none
O=C(OCC(=O)C12CC3CC(CC(C3)C1)C2)c1cccnc1Cl	PAFAH2 inh 47 | PAFAH2 FP conf 37
O=C(CN1CCCCC1)Nc1ccc(S(=O)(=O)c2ccc(NC(=O)CN3CCCCC3)cc2)cc1	none (no result: Apaf1 inhib, pPAFAH inh)
O=c1oc(-c2cccs2)nc2sc3c(c12)CCC3	PAFAH2 inh 56 | PAFAH2 FP conf 48
O=C(COC(=O)C1CCCCC1)Nc1cccc(Br)c1	PAFAH2 inh 77 | PAFAH2 FP conf 71
CC(C)Oc1ccc(C(=O)OCC(=O)NC(=O)NC2CCCC2)cc1	PAFAH2 inh 40.9 | PAFAH2 FP conf 33.9
COc1cc(/C=C/C(=O)OCC(=O)NCc2ccco2)ccc1OCC#N	PAFAH2 inh 43.7 | PAFAH2 FP conf 37.0
CC12OC1C1(O)CCCC1=CC2=O (stereo not drawn)	none (no result: PAFAH1B3 inh, PAFAH2 inh, PAFAH1B2 FP inh)
Cc1ccc(S(=O)(=O)N2CCOC2CNC(=O)C(=O)NCCCN2CCOCC2)cc1 (stereo not drawn)	none
CCCC[C@H]1COCCS(=O)(=O)N1Cc1cccc(F)c1	none
Clc1ccccc1Cc1noc(CN2CCN(Cc3ccccn3)CC2)n1	PAFAH2 inh 33 | PAFAH2 FP conf inactive
COc1ccc(OC)c(CNC(=O)Cc2c(C(=O)O)[nH]c3ccc(Cl)cc23)c1	none
CC(NC(=O)COC(=O)c1ccc(N2CCCC2=O)cc1)c1ccc(F)cc1 (stereo not drawn)	PAFAH2 inh 78 | PAFAH2 FP conf 68
COC(=O)c1cccc(N/C=C(\[N+](=O)[O-])S(=O)(=O)c2ccccc2)c1	none
CCSC1=NSC2=NC(=O)/C(=C\c3coc4ccccc4c3=O)C(=N)N12	PAFAH2 inh 32.6 (no result: Apaf1 inhib) | PAFAH2 FP conf inactive
Cc1nc(NC(=O)COC(=O)C2CC2C)c(Cl)cc1Cl (stereo not drawn)	PAFAH2 inh 34 | PAFAH2 FP conf inactive
O=C(COC(=O)/C=C/c1ccc(F)cc1)Nc1ccc(Cl)cn1	PAFAH2 inh 30 | PAFAH2 FP conf inactive
CCN1CCN(C(=O)C2CCN(S(=O)(=O)c3ccc(Br)cc3)CC2)CC1	none (no result: pPAFAH inh)
Cc1oc(-c2ccccc2Cl)nc1CS(=O)(=O)CC(=O)N1CCOCC1	none
CC(C)=CC(=O)OCC(=O)Nc1cc(C)ccc1C	PAFAH2 inh 30 | PAFAH2 FP conf inactive
Cc1ccc(NC(=O)COC(=O)C2CC2C)c(S(=O)(=O)N2CCCCC2)c1 (stereo not drawn)	PAFAH2 inh 82 | PAFAH2 FP conf 78
Cc1cc(C(=O)OCC(=O)Nc2ccc(F)cc2)c(C)o1	PAFAH2 inh 79 | PAFAH2 FP conf 78
COc1ccc(C(=O)O/N=C(\N)Cc2ccc(Cl)cc2)cc1OC	PAFAH2 inh 74 | PAFAH2 FP conf 78
COc1ccc(Br)cc1CNC(=O)CN1C(=O)C(c2ccccc2)Oc2cccnc21 (stereo not drawn)	none
COc1ccccc1CNC(=O)COC(=O)c1ccc(C)s1	PAFAH2 inh 75.4 | PAFAH2 FP conf 61.6
O=C(ON=C1CCN(S(=O)(=O)c2ccccc2)CC1)c1ccc(F)cc1	PAFAH2 inh 87 | PAFAH2 FP conf 84
NC(=O)c1sc2nc3c(c(-c4ccco4)c2c1N)CCC3	PAFAH2 inh 43.8 | PAFAH2 FP conf inactive
C#CCOCCOCCOCCNc1nc(N2CCN(C(=O)Cn3cc(CCCN=C(N)N)nn3)CC2)nc(N2CCN(C(=O)[C@H]([C@@H](C)CC)n3cc(CCCCN)nn3)CC2)n1	none
Cc1cc2c3c(c1)C(C)CC(C)(C)N3C(=O)C2=O (stereo not drawn)	none
COc1ccc(C(C)C)cc1S(=O)(=O)NC1CCCC1	none
O=C(c1ccco1)[C@@H]1[C@@H]2C(=O)N(c3ccc(Br)cc3)C(=O)[C@@H]2C2c3ccccc3C=CN21 (stereo partly drawn)	none (no result: Apaf1 inhib, pPAFAH inh)
COC(=O)CNC(=O)c1cccs1	none
